Measured values as given in ChEMBL document CHEMBL4229565 (J Med Chem, 2018).

What was measured:
[1] = target: T1, Glycylpeptide N-tetradecanoyltransferase 1 (Homo sapiens, UniProt P30419); experiment: Inhibition of human NMT1 using [3H]-myristoyl-coA/biotinylated CAP5.5 as substrate after 15 mins by scintillation proximity assay
T1 sequence (P30419 whole entry): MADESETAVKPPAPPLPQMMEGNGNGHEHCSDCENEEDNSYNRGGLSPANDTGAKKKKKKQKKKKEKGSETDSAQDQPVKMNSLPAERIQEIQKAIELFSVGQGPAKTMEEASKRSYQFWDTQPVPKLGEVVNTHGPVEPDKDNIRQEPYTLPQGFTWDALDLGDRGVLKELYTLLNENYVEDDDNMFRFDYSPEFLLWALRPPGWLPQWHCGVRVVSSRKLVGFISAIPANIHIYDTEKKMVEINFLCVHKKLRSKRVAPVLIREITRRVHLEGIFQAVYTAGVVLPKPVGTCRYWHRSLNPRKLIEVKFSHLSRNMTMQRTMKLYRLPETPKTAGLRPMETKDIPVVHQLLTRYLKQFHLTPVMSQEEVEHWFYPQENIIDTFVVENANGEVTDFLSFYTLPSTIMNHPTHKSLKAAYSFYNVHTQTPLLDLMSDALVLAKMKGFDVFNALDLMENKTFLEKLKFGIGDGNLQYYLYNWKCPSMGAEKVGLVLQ

[2] = tested on: human NMT1 versus Trypanosoma brucei NMT; experiment: Selectivity ratio of IC50 for human NMT1 to IC50 for Trypanosoma brucei NMT; format: toxicity; conditions: read-out: Ratio IC50
Outline: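 Both enzymes assayed by SPA in the same buffer: 0.125 μM [3H]myristoyl-coA, 0.5 μM biotinylated CAP5.5 peptide, 5 nM NMT, 22–23 °C. Reactions stopped at 15 min for HsNMT1 and 50 min for TbNMT. The ratio is HsNMT IC50 divided by TbNMT IC50.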

[3] = tested on: Trypanosoma brucei brucei; experiment: Antitrypanosomal activity against bloodstream form of Trypanosoma brucei brucei s427 after 69 hrs by resazurin-based […] analysis; format: functional, organism-based; conditions: s427, 69 h
Outline: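 Bloodstream T. b. brucei s427 was grown in modified HMI9 (56 μM 1-thioglycerol in place of 2-mercaptoethanol) and counted by hemocytometer. Cells (10^4/ml) were added to compound in DMSO and incubated 69 h at 37 °C, 5% CO2. Resazurin (50 μM final) was then added for 4 h more. Fluorescence read at ex 528/em 590 nm.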

[4] = Inhibition of Trypanosoma brucei NMT using [3H]-myristoyl-coA/biotinylated CAP5.5 as substrate after 50 mins by scintillation proximity assay
Outline: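 TbNMT scintillation proximity assay at 22–23 °C, with test compound dilutions added in DMSO. Reaction: 30 mM Tris pH 7.4, 0.5 mM EDTA, 0.5 mM EGTA, 1.25 mM DTT, 0.1% Triton X-100, 0.125 μM [3H]myristoyl-coA, 0.5 μM biotinylated CAP5.5 peptide, 5 nM enzyme. Enzyme added first, then substrate mix to start; stopped after 50 min with phosphoric acid pH 4.0/MgCl2/SPA beads; scintillation counting.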

[5] = Intrinsic clearance in CD1 mouse liver microsomes at 1 uM measured up to 30 mins by UPLC-MS/MS method; format: ADME, microsome; conditions: 0.5 h
human NMT = experiment: Therapeutic index, ratio of IC50 for human NMT to EC50 for bloodstream form of Trypanosoma brucei brucei s427; format: toxicity; conditions: read-out: Ratio IC50/EC50
[6] = target: Voltage-gated inwardly rectifying potassium channel KCNH2 (Homo sapiens, UniProt Q12809); experiment: Inhibition of human ERG by patch clamp assay
Sequence of Voltage-gated inwardly rectifying potassium channel KCNH2 (Q12809 whole entry): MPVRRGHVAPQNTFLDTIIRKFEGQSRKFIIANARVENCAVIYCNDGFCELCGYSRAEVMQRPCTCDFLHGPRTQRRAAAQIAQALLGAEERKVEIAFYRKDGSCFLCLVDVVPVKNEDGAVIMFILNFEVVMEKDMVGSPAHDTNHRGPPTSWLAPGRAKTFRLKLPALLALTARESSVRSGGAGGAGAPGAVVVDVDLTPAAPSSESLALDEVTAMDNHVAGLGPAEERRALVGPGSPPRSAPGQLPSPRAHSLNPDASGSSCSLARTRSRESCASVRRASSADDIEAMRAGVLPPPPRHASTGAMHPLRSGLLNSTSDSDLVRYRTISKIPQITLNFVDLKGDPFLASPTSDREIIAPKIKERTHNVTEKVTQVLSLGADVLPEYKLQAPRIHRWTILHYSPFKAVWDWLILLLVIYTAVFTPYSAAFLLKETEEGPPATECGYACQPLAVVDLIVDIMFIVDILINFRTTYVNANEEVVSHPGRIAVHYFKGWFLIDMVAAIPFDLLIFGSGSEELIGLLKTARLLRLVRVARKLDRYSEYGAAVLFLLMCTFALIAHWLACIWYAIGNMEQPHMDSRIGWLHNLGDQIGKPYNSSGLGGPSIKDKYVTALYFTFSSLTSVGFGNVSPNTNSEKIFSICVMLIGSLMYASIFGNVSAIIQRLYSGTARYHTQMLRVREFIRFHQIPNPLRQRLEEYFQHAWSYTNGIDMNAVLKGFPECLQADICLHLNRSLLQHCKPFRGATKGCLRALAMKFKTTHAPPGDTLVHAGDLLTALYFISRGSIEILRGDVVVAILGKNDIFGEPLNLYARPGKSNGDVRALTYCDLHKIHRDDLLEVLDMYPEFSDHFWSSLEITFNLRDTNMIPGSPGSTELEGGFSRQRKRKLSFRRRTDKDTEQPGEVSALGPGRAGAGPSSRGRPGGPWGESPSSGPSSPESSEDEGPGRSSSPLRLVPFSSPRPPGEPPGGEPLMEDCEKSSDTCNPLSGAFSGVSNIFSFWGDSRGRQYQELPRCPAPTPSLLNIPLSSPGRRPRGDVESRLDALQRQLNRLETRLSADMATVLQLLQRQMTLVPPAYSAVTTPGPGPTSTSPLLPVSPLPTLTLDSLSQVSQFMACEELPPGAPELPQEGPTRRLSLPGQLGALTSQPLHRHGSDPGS

| SMILES | IC50 [1] [nM] | EC50 [3] [nM] | CLH [5] [mL/min/g] | selectivity ratio [2] | IC50 [4] [nM] | selectivity ratio (human NMT) | IC50 [6] [nM] |
| --- | --- | --- | --- | --- | --- | --- | --- |
| CC(C)Cc1ccc2nn(C)cc2c1NS(=O)(=O)c1ccc(CCCC2CCN(C)CC2)cc1 | – | 5 | 1.2 | – | < 5 | – | – |
| CC(C)Cc1ccc2nn(C)cc2c1NS(=O)(=O)c1ccc(CCCOC[C@@H]2CCCN2C)cc1 | – | 31 | 3.7 | – | < 5 | – | 3000 |
| CC(C)Cc1ccc2nn(C)cc2c1NS(=O)(=O)c1ccc(CCCCN2CCN3CCC[C@@H]3C2)cc1 | – | 140 | 3.7 | – | 14 | – | – |
| CC(C)Cc1ccc2nn(C)cc2c1NS(=O)(=O)c1ccc(CCCOC[C@H]2CN(C)CCO2)cc1 | – | 9 | 22 | – | < 5 | – | – |
| CC(C)Cc1ccc2ncccc2c1NS(=O)(=O)c1ccc(CCCCC2CCNCC2)cc1 | – | 21 | 1.5 | – | < 5 | – | – |
| COc1ccc(S(=O)(=O)Nc2cc(C(=O)O)ccc2N2CCCCCC2)cc1 | – | – | – | – | > 100000 | – | – |
| CC(C)Cc1ccc2ncccc2c1NS(=O)(=O)c1ccc(CCCCN2C[C@@H](C)N[C@@H](C)C2)cc1 | – | 350 | – | – | 16 | – | – |
| CC(C)Cc1ccc2nn(C)cc2c1NS(=O)(=O)c1ccc(CCCOC[C@H]2CCCN2C)cc1 | – | 20 | – | – | < 5 | – | – |
| CC(C)Cc1ccc2nn(C)cc2c1NS(=O)(=O)c1ccc(CCCOC[C@@H]2COCCN2C)cc1 | – | 76 | – | – | 9 | – | – |
| O=C1OCc2c1ccc(N1CCCC1)c2NS(=O)(=O)c1ccc(Br)cc1 | – | – | – | – | > 100000 | – | – |
| CC(C)Cc1ccc2ncccc2c1NS(=O)(=O)c1ccc(CCCOC[C@@H]2CNCCO2)cc1 | – | 39 | – | – | < 5 | – | – |
| CC(C)Cc1ccc2nn(C)cc2c1NS(=O)(=O)c1ccc(CCCCN2CCCN(C)CC2)cc1 | – | 35 | 4 | – | < 5 | – | – |
| O=S(=O)(Nc1cc(-c2cccnc2)ccc1N1CCCC1)c1ccc(Br)cc1 | – | – | – | – | 39000 | – | – |
| CC(C)Cc1ccc2ncccc2c1NS(=O)(=O)c1ccc(CCCO[C@@H]2CCCN(C)C2)cc1 | – | 39 | – | – | < 5 | – | – |
| CC(C)Cc1ccc2ncccc2c1NS(=O)(=O)c1ccc(CCCCN2CCN3CCC[C@@H]3C2)cc1 | – | 250 | 8.9 | – | 12 | – | – |
| CC(C)Cc1ccc2ncccc2c1NS(=O)(=O)c1ccc(CCCO[C@H]2C[C@H]3CC[C@@H](C2)N3C)cc1 | – | 9 | 2.3 | – | < 5 | – | – |
| CC(C)Cc1ccc2nn(C)cc2c1NS(=O)(=O)c1ccc(Br)cc1 | > 100000 | > 50000 | – | > 91 | 1100 | – | – |
| COC(=O)c1ccc(N2CCCC2)c(NS(=O)(=O)c2ccc(OC)cc2)c1 | > 100000 | 15000 | – | > 100 | 700 | > 6.7 | – |
| CC(C)Cc1ccc2ncccc2c1NS(=O)(=O)c1ccc(CCCCC2CCN(C)CC2)cc1 | – | 19 | 6.2 | – | < 5 | – | – |
| CC(C)Cc1ccc2ncccc2c1NS(=O)(=O)c1ccc(CCCOC[C@@H]2CN(C)CCO2)cc1 | – | 33 | – | – | < 5 | – | – |
| COC(=O)c1ccc(N2CCCCCC2)c(NS(=O)(=O)c2ccc(OC)cc2)c1 | > 100000 | 12000 | – | > 100 | 1000 | 8.3 | – |
| COC(=O)c1ccc(N2CCCCC2)c(NS(=O)(=O)c2ccc(Br)cc2)c1 | – | – | – | – | > 100000 | – | – |
| CC(C)Cc1ccc2nn(C)cc2c1NS(=O)(=O)c1ccc(CCCN2CCCN(C)CC2)cc1 | – | 16 | – | – | 5 | – | – |
| COC(=O)c1cccc(NS(=O)(=O)c2ccc(Br)cc2)c1 | – | – | – | – | > 100000 | – | – |
| CC(C)Cc1ccc2nn(C)cc2c1NS(=O)(=O)c1ccc(CCCOC[C@@H]2CN(C)CCO2)cc1 | – | 26 | 24 | – | < 5 | – | – |
| O=S(=O)(Nc1ccc2scnc2c1)c1ccc(Br)cc1 | – | – | – | – | 24000 | – | – |
| Cn1cc2c(NS(=O)(=O)c3ccc(Br)cc3)c(CC3CCCCC3)ccc2n1 | > 100000 | > 50000 | – | > 59 | 1700 | – | – |
| Cn1cc2c(NS(=O)(=O)c3ccc(Br)cc3)cccc2n1 | > 100000 | > 50000 | 6.3 | > 3.7 | 27000 | – | – |

The next lines start with results.

| IC50 [1] [nM] | EC50 [3] [nM] | CLH [5] [mL/min/g] | SMILES | selectivity ratio [2] | IC50 [4] [nM] | selectivity ratio (human NMT) | IC50 [6] [nM] |
| --- | --- | --- | --- | --- | --- | --- | --- |
| > 100000 | > 50000 | – | Cn1cc2c(NS(=O)(=O)c3ccc(Br)cc3)c(C3CCCC3)ccc2n1 | > 3.8 | 26000 | – | – |
| – | 18 | 3.7 | CC(C)Cc1ccc2ncccc2c1NS(=O)(=O)c1ccc(CCCN2CCCN(C)CC2)cc1 | – | < 5 | – | – |
| > 100000 | 23000 | 33 | O=S(=O)(Nc1c(CC2CCCCC2)ccc2ncccc12)c1ccc(Br)cc1 | > 71 | 1400 | > 4.3 | – |
| > 100000 | – | 3.6 | Cc1ccc2ncccc2c1NS(=O)(=O)c1ccc(Br)cc1 | > 3 | 33000 | – | – |
| – | 180 | 1.3 | CC(C)Cc1ccc2ncccc2c1NS(=O)(=O)c1ccc(CCCCN2CCNCC2)cc1 | – | 10 | – | – |
| > 100000 | 32000 | – | Cn1cc2c(NS(=O)(=O)c3ccc(Br)cc3)c(C3CCCCC3)ccc2n1 | > 5.9 | 17000 | > 3.1 | – |
| > 100000 | > 50000 | 23 | O=S(=O)(Nc1c(Cc2ccccc2)ccc2ncccc12)c1ccc(Br)cc1 | > 16 | 6200 | – | – |
| – | 84 | 2.3 | CC(C)Cc1ccc2ncccc2c1NS(=O)(=O)c1ccc(CCCN2CCN(C)CC2)cc1 | – | 7 | – | – |
| > 100000 | > 50000 | – | O=S(=O)(Nc1cccc2ncccc12)c1ccc(Br)cc1 | > 1.1 | 87000 to 90000 | – | – |
| 41000 | 11000 | 27 | O=S(=O)(Nc1c(N2CCCC2)ccc2ncccc12)c1ccc(Br)cc1 | 5.5 | 7500 | 3.7 | – |
| > 100000 | 50000 | – | O=S(=O)(Nc1c(-c2ccccc2)ccc2ncccc12)c1ccc(Br)cc1 | – | > 100000 | – | – |
| > 100000 | > 50000 | > 50 | CC(C)Cc1ccc2ncccc2c1NS(=O)(=O)c1ccc(Br)cc1 | > 59 | 1700 | – | – |
| > 100000 | 24000 | 33 | Cn1cc2c(NS(=O)(=O)c3ccc(Br)cc3)c(N3CCCC3)ccc2n1 | > 3.7 | 27000 | > 4.1 | – |
| 1200 | 76 | – | CN1CCC(CCCCc2ccc(S(=O)(=O)Nc3c(N4CCCC4)ccc4ncccc34)cc2)CC1 | 110 | 11 | 16 | – |
| – | > 50000 | > 50 | O=S(=O)(Nc1c(C2CCCC2)ccc2ncccc12)c1ccc(Br)cc1 | – | 3200 | – | – |
| > 100000 | 21000 | – | COC(=O)c1ccc(N2CCCC2)c(NS(=O)(=O)c2ccc(Br)cc2)c1 | > 100 | 800 | > 4.8 | – |
| – | 18000 | > 50 | O=S(=O)(Nc1c(N2CCCCCC2)ccc2ncccc12)c1ccc(Br)cc1 | – | 690 | – | – |
| – | 9 | 2.6 | CC(C)Cc1ccc2ncccc2c1NS(=O)(=O)c1ccc(CCCC2CCN(C)CC2)cc1 | – | < 5 | – | – |
| > 100000 | > 50000 | – | CCC(CC)c1ccc2ncccc2c1NS(=O)(=O)c1ccc(Br)cc1 | > 17 | 5700 | – | – |
| > 100000 | 39000 | 38 | O=S(=O)(Nc1c(C2CCCCC2)ccc2ncccc12)c1ccc(Br)cc1 | > 1.6 | 63000 | > 2.6 | – |
